Consider 24 molecules from ChEMBL document CHEMBL3611988, “Design and synthesis of 4-benzylpiperidine carboxamides as dual serotonin and norepinephrine reuptake inhibitors” (Bioorg Med Chem, 2015).

pIC50: −log10 of the molar value.

Common to all, as to type: cell-based
Assay [1] deals with T1, Sodium-dependent serotonin transporter (Homo sapiens, UniProt P31645). Description: Inhibition of human SERT expressed in HEK293 cells assessed as reduction of serotonin reuptake using [3H]-SERT at 1 uM after 15 mins by liquid scintillation counting relative to venlafaxine HCl. The method in brief:
(§1)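 HEK-293 cells stably transfected with hSERT or hNET, grown at 37 °C in 5% CO2, seeded in poly-lysine-coated 24-well plates for 24 h. Washed, then preincubated with test drug in uptake buffer (Tris/HEPES, NaCl, KCl, CaCl2, MgSO4, ascorbic acid, glucose; pH 7.1) at 37 °C for 15–20 min. Radiolabelled substrate added at 20 nM final for about 5 min at 37 °C. Cells washed three times with ice-cold buffer and lysed in 1% SDS.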
Target sequence in this assay (P31645 whole entry, looked up): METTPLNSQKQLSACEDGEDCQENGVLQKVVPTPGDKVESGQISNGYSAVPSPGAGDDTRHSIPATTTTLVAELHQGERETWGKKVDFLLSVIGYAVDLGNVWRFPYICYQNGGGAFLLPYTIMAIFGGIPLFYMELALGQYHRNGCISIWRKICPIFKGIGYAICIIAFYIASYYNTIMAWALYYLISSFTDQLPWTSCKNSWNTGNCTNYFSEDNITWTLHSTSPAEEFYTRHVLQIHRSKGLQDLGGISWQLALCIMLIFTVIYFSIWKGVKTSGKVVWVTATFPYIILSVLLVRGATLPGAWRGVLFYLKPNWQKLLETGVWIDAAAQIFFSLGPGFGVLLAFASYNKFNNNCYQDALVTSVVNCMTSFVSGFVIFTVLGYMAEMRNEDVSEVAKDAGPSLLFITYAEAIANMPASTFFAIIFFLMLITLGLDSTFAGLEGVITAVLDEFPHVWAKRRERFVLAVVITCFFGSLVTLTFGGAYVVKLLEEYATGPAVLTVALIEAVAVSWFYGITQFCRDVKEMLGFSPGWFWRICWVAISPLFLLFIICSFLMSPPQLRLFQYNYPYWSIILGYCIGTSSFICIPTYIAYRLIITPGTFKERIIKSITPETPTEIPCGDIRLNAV

Assay [2] addresses T1, Sodium-dependent serotonin transporter. The assay is described as follows: Inhibition of human SERT expressed in HEK293 cells assessed as reduction of serotonin reuptake using [3H]-SERT after 15 mins by liquid scintillation counting.
Target sequence in this assay (P31645 whole entry): as the sequence (P31645 whole entry, looked up) above
The target in assay [3] is T2, Sodium-dependent noradrenaline transporter (Homo sapiens, UniProt P23975). The assay is described as follows: Inhibition of human NET expressed in HEK293 cells assessed as reduction of […] reuptake using [3H]-NET at 1 uM after 15 mins by liquid scintillation counting relative to GBR-12909. The method in brief: as §1
T2 sequence (P23975 whole entry): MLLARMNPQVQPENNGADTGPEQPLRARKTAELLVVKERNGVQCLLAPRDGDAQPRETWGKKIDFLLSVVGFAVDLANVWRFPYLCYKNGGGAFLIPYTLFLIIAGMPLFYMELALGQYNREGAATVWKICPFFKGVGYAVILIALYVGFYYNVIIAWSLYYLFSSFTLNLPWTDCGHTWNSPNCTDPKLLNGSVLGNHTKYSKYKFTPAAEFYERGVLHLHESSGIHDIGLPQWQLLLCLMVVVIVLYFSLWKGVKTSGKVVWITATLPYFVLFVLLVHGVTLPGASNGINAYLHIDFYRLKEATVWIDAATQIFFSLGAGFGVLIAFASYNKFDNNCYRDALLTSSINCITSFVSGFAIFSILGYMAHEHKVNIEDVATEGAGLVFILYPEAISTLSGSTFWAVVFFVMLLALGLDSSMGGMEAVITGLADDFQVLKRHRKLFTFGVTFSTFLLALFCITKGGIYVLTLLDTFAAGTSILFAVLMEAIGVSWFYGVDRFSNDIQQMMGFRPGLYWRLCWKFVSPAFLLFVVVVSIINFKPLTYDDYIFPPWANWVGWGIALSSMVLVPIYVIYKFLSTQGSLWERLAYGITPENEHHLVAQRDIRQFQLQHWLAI
In assay [4] the target is T2, Sodium-dependent noradrenaline transporter. Description: Inhibition of human NET expressed in HEK293 cells assessed as reduction of […] reuptake using [3H]-NET after 15 mins by liquid scintillation counting. Summed up: as §1
Assay [5] shares this target. Description: Inhibition of human NET expressed in HEK293 cells assessed as reduction of […] reuptake using [3H]-NET at 3 uM after 15 mins by liquid scintillation counting relative to venlafaxine HCl. The method in brief: as §1

In general, pIC50 refers to −log10 of the IC50, conventionally taken in molar units. Consider `O=C(NCCCN1CCC(Cc2ccccc2)CC1)c1cc(Cl)cc(Cl)c1`, for which the figures for the Ratio in assay [1] and in assay [3] were 0.83 and 1.12, respectively. In addition, the figures for the pIC50 in assay [2] and in assay [4] were 6.37 and 6.57, respectively.
Take `O=C(NCCCN1CCC(Cc2ccccc2)CC1)c1cccc2ccccc12`: the Ratio in assay [1] was 0.6; in assay [3] it was 1.32.
As to `O=C(NCCN1CCC(Cc2ccccc2)CC1)c1ccc(-c2ccccc2)cc1`, the Ratio in assay [5] is 1.49; in assay [1] it was 0.98. Besides, the pIC50 was 6.01 in assay [2] and 6.33 in assay [4].
On to `O=C(NCCN1CCC(Cc2ccccc2)CC1)c1cc(Cl)cc(Cl)c1`, for which the Ratio in assay [1] is 0.64; in assay [3] it was 1.
For `O=C(NCCCN1CCC(Cc2ccccc2)CC1)c1ccc2ccccc2n1`, the values for the Ratio in assay [5] and in assay [1] were 0.62 and 0.85, respectively.
For `O=C(NCCN1CCC(Cc2ccccc2)CC1)c1cc2ccccc2o1`, in that order: 1.09 and 0.78.
For the molecule `COc1ccc2cc(C(=O)NCCCN3CCC(Cc4ccccc4)CC3)ccc2c1`, the Ratio stood at 0.98 in assay [1] and 1 in assay [3]. The values for the pIC50 in assay [2] and in assay [4] were 6.49 and 6.62, respectively.
`O=C(NCCCN1CCC(Cc2ccccc2)CC1)c1ccc(-c2ccccc2)cc1`: the Ratio in assay [5] turned out to be 1.59; in assay [1], 1.01. Also, the pIC50 was 7.25 in assay [2] and 6.82 in assay [4].
`O=C(NCCN1CCC(Cc2ccccc2)CC1)c1cc2ccccc2[nH]1`: the Ratio is 1.49 in assay [5] and 0.58 in assay [1].
Regarding `O=C(NCCCN1CCC(Cc2ccccc2)CC1)c1cc2ccccc2s1`, the Ratio came to 1.8 in assay [5] and 1.1 in assay [1]. In addition, the values for the pIC50 in assay [2] and in assay [4] were 6.35 and 5.32, respectively.
As for `O=C(NCCCN1CCC(Cc2ccccc2)CC1)c1ccc2cc(Br)ccc2c1`, the Ratio was 1.11 in assay [1] and 0.94 in assay [3]. Also, the pIC50 in assay [2] is 5.72; in assay [4] it was 6.05.
For `O=C(NCCCN1CCC(Cc2ccccc2)CC1)c1cc2ccccc2o1`, the Ratio in assay [5] amounted to 1.54; in assay [1], 0.84. For the same molecule, the figures for the pIC50 in assay [2] and in assay [4] were 6.30 and 6.21, respectively.
Turning to `O=C(NCCN1CCC(Cc2ccccc2)CC1)c1ccc2ccccc2c1`, the values for the Ratio in assay [1] and in assay [3] were 0.8 and 1.27, respectively.
For the molecule `O=C(NCCCN1CCC(Cc2ccccc2)CC1)C(c1ccccc1)c1ccccc1`, the Ratio stood at 1.19 in assay [5] and 0.26 in assay [1].
In the case of `O=C(NCCN1CCC(Cc2ccccc2)CC1)C(c1ccc(Cl)cc1)c1ccc(Cl)cc1`, the figures for the Ratio in assay [5] and in assay [1] were 1.54 and 0.4, respectively.
With `O=C(NCCCN1CCC(Cc2ccccc2)CC1)c1ccc2ccccc2c1`, the Ratio came to 0.95 in assay [1] and 1.03 in assay [3]. Also, the pIC50 in assay [2] was 6.97; in assay [4] it was 6.47.
Regarding `O=C(NCCN1CCC(Cc2ccccc2)CC1)C(c1ccccc1)c1ccccc1`, the Ratio in assay [5] amounted to 1.04; in assay [1] it was 0.29.
Turning to `O=C(NCCCN1CCC(Cc2ccccc2)CC1)c1cc2ccccc2[nH]1`, the Ratio in assay [5] stood at 1.72; in assay [1], 0.84. Also, the pIC50 in assay [2] was 6.26; in assay [4], 6.57.
As for `O=C(NCCN1CCC(Cc2ccccc2)CC1)c1cc2ccccc2s1`, the Ratio is 1.92 in assay [5] and 0.77 in assay [1].
`O=C(NCCN1CCC(Cc2ccccc2)CC1)c1cccc2ccccc12`: the Ratio is 0.91 in assay [1] and 0.1 in assay [3].
In the case of `O=C(NCCCN1CCC(Cc2ccccc2)CC1)C(c1ccc(Cl)cc1)c1ccc(Cl)cc1`, the Ratio in assay [5] was found to be 1.37; in assay [1] it was 0.19.
As to `O=C(NCCN1CCC(Cc2ccccc2)CC1)c1ccc2ccccc2n1`, the Ratio in assay [1] is 1.03; in assay [3], 0.53. The pIC50 is 6.10 in assay [2] and 6.56 in assay [4].
Turning to `COc1ccc2cc(C(=O)NCCN3CCC(Cc4ccccc4)CC3)ccc2c1`, the Ratio in assay [5] is 1.97; in assay [1], 0.63.
For `O=C(NCCN1CCC(Cc2ccccc2)CC1)c1ccc2cc(Br)ccc2c1`, the Ratio turned out to be 0.51 in assay [1] and 0.83 in assay [3].
